# Screening data (PubChem)
# Hits are enriched below; roughly 1.7% of the tested compounds scored in any of these assays.
# Scp-1 inhibitor = inhibitors of human Scp-1 phosphatase; Recombinant Scp1, phosphopeptide, malachite green phosphate absorbance; inhibition, % at 20 µM; 0.88% of 340,000 active; AID 493091;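 active means inhibition above about 50% at 20 µM, limit read from the data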;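 further: plate controls were DMSO wells with enzyme for no effect and wells lacking enzyme for full effect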
#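 Test system – truncated SCP-1 phosphatase (76-261aa) · Reagent – Phosphorylated 17-residue peptide substrate · Incubation – 45 min room-temperature reaction, 5 min colour, 30 min stabiliser · Detection – colorimetric phosphate reagent with accelerator and stabiliser, absorbance at 630 nm · Measure – % inhibition at 20 µM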
# STEP block = blocks human striatal-enriched tyrosine phosphatase; 0.25% of 360,000 active; recombinant STEP, OMFP fluorogenic substrate, fluorescence; P54829; inhibition, % at 20 µM;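 active means inhibition at 20 µM, scaled per plate between control wells, above about 37%, limit read from the data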;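 further: 0% = DMSO with enzyme and substrate and 100% = substrate only without enzyme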
#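 Also added – OMFP at 25 µM · Test system – STEP tyrosine phosphatase · Technique – FITC-channel fluorescence of OMFP product · Schedule – 20 min at room temperature, dark · Evaluation – control-normalized % inhibition with plate pattern correction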
# LMPTP block = LMPTP (human) inhibition | AID 651560 | 0.22% of 360,000 active | recombinant LMPTP-A, OMFP fluorogenic substrate, fluorescence intensity | P24666 | inhibition, % at 20 µM;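 active means compounds that cut the enzyme signal by at least half of the control window in the single-dose screen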;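 further: plate controls were DMSO wells with enzyme plus substrate for no effect and substrate without enzyme for full effect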
#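 Test system: LMPTP-A phosphatase enzyme; input: 0.625 nM LMPTP-A final; reagent: OMFP substrate, 400 µM final; compound dosing: 20 µM single dose, 3% DMSO; incubation: 50 min dark incubation at room temperature; measured by: endpoint fluorescence intensity from OMFP dephosphorylation; measure: % inhibition relative to no-enzyme and uninhibited control wells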
# DNMT1 block = blocks human DNA methyltransferase DNMT1. inhibition (reported as % activation of signal), % at 10 µM. DNMT1 molecular beacon, Hinp1I cleavage, fluorescence. 0.83% of 360,000 active. P26358; in the data active means inhibition above about 50%
# Target sequence (P26358 504-1616 limits assumed): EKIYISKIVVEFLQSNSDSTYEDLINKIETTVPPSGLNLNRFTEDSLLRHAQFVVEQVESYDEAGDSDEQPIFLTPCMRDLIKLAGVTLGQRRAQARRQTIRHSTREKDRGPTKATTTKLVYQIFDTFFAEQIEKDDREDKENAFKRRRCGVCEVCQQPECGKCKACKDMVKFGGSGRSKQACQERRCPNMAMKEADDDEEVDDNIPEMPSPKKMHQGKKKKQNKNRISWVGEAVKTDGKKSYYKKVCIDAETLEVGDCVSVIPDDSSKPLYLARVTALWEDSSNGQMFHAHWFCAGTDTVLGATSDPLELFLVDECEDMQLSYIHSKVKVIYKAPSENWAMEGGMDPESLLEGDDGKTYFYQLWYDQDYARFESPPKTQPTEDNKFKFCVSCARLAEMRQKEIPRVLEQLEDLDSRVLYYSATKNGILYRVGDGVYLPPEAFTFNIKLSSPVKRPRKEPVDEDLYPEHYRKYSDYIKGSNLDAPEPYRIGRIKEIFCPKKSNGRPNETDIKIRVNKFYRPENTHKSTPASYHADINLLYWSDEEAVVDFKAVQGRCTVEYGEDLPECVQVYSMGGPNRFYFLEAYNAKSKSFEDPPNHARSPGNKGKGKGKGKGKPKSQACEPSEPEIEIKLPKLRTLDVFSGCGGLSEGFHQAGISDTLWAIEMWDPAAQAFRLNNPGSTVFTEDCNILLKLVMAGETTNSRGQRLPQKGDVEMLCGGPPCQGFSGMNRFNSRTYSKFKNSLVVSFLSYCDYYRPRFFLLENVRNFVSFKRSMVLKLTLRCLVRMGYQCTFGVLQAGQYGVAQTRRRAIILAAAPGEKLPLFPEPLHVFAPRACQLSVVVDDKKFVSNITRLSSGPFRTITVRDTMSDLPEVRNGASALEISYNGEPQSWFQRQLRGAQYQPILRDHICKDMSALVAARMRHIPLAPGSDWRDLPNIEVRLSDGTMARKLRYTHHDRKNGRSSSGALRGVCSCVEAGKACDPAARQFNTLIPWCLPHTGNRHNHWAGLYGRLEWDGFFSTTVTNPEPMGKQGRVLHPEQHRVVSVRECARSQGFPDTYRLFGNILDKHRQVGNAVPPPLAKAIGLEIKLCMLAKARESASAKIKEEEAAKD
# SUMO1 PPI mod = alters human SUMO1 binding to SIM partners; inhibition, % at 20 µM; SUMO1 binding to a labelled peptide, TR-FRET, 1 h; 0.33% of 360,000 active; in the data active means inhibition above about 37%
# DNMT1 interf DR = counter-screen for DNMT1 inhibitors: spectral interference, dose response; shares compounds with DNMT1 block; molecular beacon fluorescence; IC50, µM; 200 tested, under 10 active; AID 602382; call rule not given here
# DNMT1 inh conf = confirmation of human DNMT1 inhibitors; shares compounds with DNMT1 block; 8% of 2,300 active; inhibition, % at 10 µM; DNMT1 molecular beacon HinP1I cleavage, fluorescence; AID 602385;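 active means average inhibition of at least 30% in the single-concentration confirmation test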
# Beacon interf = counter-screen for DNMT1 inhibitors: spectral interference. 1% of 2,300 active. activation (fluorescence interference), % at 10 µM. shares compounds with DNMT1 block. DNMT1 molecular beacon spectral interference counterscreen, fluorescence 485/520;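 active means activation of at least 30% at 10 µM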;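 further: DNMT1 catalytic domain with a HinP1I cleavage step and a FAM/dabcyl DNA beacon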
# Starred values were filed as active, the others as inactive; . = not tested or not shown.
SMILES,Scp-1 inhibitor,STEP block,LMPTP block,DNMT1 block,SUMO1 PPI mod,DNMT1 inh conf,Beacon interf,others
Cc1ccc(C2(c3ccccc3)NC(=O)N(CC(=O)N(C)C3CCS(=O)(=O)C3)C2=O)cc1C (stereo unspecified),-8,-1,1,-1,-3,.,.,
CCCc1cc(=O)oc2c(C)c(OCC(=O)c3ccc(N4CCCC4)cc3)ccc12,40,2,6,57*,1,6,-2,
Cc1ccc(CNc2ccc3nnc(-c4ccccc4)n3n2)cc1,0,0,4,74*,17,4,0,
Cc1cc(N2CCCC2)ccc1NC(=O)COc1ccccc1,-7,-1,25,64*,-13,2,1,
O=[N+]([O-])c1ccc(N/N=C/c2ccc(O)c(O)c2O)c(S(=O)(=O)N2CCOCC2)c1,3,6,67*,62*,22,-2,-1,
Cc1cccc(NC(=O)CSCC(=O)Nc2ccccc2N2CCCCC2)c1,-5,2,2,94*,8,7,9,
CN(C(=O)CCOc1ccccc1)c1c(N)n(Cc2ccccc2)c(=O)[nH]c1=O,-3,0,-1,-3,-1,.,.,
CCCn1c(=O)c(Br)cn(-c2ccccc2C)c1=O,-8,-3,-2,2,0,.,.,
COC(=O)c1ccccc1S(=O)(=O)N1CCC(C(=O)NC2CCCCC2)CC1,-15,-2,-1,-1,-6,.,.,
CC1(C)CN(c2ccc(Br)cc2)C(=O)[C@H]1CC(=O)Nc1ccccc1,.,0,0,1,7,.,.,
O=C(CSc1ccc2ccccc2n1)Nc1nsc(-c2ccc(Cl)cc2)n1,0,14,56*,77*,43*,1,-3,
COc1ccccc1N(CC1CO1)S(=O)(=O)c1ccc(C)cc1 (stereo unspecified),-3,-2,0,-1,-3,.,.,
CCCS(=O)(=O)N1CCCC(C(=O)Oc2ccc(OC)cc2)C1 (stereo unspecified),-2,0,0,83*,-1,0,2,
CCc1ccc(/C=N/N2CCN(c3ccccn3)CC2)cc1,-11,4,3,75*,-1,2,3,
O=C1CCCC(O)=C1N=Nc1ccc(C(=O)O)cc1,76*,12,6,83*,23,20,0,
CCN(CC)CCCNC(=O)C1CCC(CNS(=O)(=O)c2ccc(Cl)cc2)CC1 (stereo unspecified),-4,-4,-2,-1,-2,.,.,
Cc1ccc(-c2nnc(SCC(=O)Nc3sc(C)c(C)c3C#N)n2C)cc1,-9,-8,-1,52*,-1,3,-4,
Cc1ccc(S(=O)(=O)NCC(=O)OCC(=O)NCc2cccs2)cc1,1,-1,1,3,-2,.,.,
CCc1noc(C)c1C(=O)N(C)CC(=O)Nc1ccc(Br)cc1C,3,0,0,0,-2,.,.,
Cc1cccc(Cl)c1OCCCn1ccnc1,-8,1,0,67*,-1,2,1,
COC(=O)c1ccccc1NC(=O)CCS(=O)(=O)c1ccc(Br)cc1,80*,22,4,90*,32,95*,6,DNMT1 interf DR=>99
O=C(CNC(=O)c1ccc2c(c1)OCCO2)N/N=C/c1cccc(Br)c1,-5,2,0,0,-2,.,.,
CCOc1cccc(NC(=O)CSc2sc3c(O)cc(=O)[nH]c3c2C#N)c1,-1,5,4,4,2,.,.,
CC(CCC(=O)O)C1CCC2C3CCC4C[C@H](O)CCC4(C)C3CC(=O)C12C (stereo partly specified),-6,1,-1,1,-1,.,.,
COc1ccc(O)c(C(c2c(C)[nH][nH]c2=O)c2c(C)[nH][nH]c2=O)c1,1,2,9,53*,43*,1,-2,
SMILES,Scp-1 inhibitor,STEP block,LMPTP block,DNMT1 block,SUMO1 PPI mod,DNMT1 inh conf,Beacon interf,others
Cc1c(C(=O)O)sc2nc(/C=C/c3ccccc3OC(F)F)[nH]c(=O)c12,39,9,4,2,-3,.,.,
CCOC(=O)C1=C(C)N(C[C@@H]2CC[C@@H](Cc3ccc(-c4ccccc4)cc3)O2)C(=O)NC1c1ccc(SCc2ccco2)c([N+](=O)[O-])c1 (stereo partly specified),35,1,6,94*,6,6,-4,
CCc1ccc(/C=C2/SC(=S)N(CCC(=O)Nc3cccc(C(=O)O)c3)C2=O)cc1,0,8,7,3,-7,.,.,
COCCCn1c(SCC(=O)NNC(=O)c2cccc(O)c2)nnc1-c1ccncc1,2,-2,0,-2,5,.,.,
C=CCn1c(SCC(=O)NC2CCCC2)nc2ccccc21,.,-2,2,70*,3,3,3,
COc1ccc([C@H]2[C@H](C(=O)C(C)(C)C)N3N=Cc4ccccc4C3[C@]23N=C(c2ccccc2)OC3=O)cc1OC (stereo partly specified),-5,1,1,55*,-5,3,2,
O=C(Nc1ccc(Cc2ccc(NC(=O)Nc3cccnc3)cc2)cc1)Nc1cccnc1,.,1,16,51*,15,-1,0,
CC1(C(=O)Nc2ccc3c(c2)OCCO3)CCC(=O)N1C1CC1 (stereo unspecified),.,-3,-1,-4,4,.,.,
Cc1ccsc1C1NC(=O)c2ccccc2N1 (stereo unspecified),-12,-2,-1,1,3,.,.,
Cc1cc2nc(-c3ccc(SCC(=O)Nc4ccc(S(=O)(=O)N5CCCC5)cc4)nc3)[nH]c2cc1C,-5,-3,5,66*,-4,-7,-13,
O=[N+]([O-])c1ccc(/C=C/c2ccc3cccc(O)c3n2)cc1,-4,1,0,67*,-4,9,2,
COc1ccc(/C=C2\CCn3c2nc2ccccc2c3=O)cc1OC,-4,0,0,-5,-17,.,.,
CC(=C\c1ccccc1)/C=C1/SC(=S)N(CCCC(=O)O)C1=O,-12,1,4,7,3,.,.,
COc1cc(/C=C2\SC(=S)N(C(C(=O)O)c3ccccc3)C2=O)cc(OC)c1OC (stereo unspecified),-2,-2,3,5,-14,.,.,
COc1ccc(/C=N/Nc2ccc([N+](=O)[O-])cc2S(=O)(=O)N2CCN(C)CC2)cc1,2,-15,-1,56*,6,1,6,
O=C(OCCOc1ccc(Br)cc1)c1ccc(Cl)c(S(=O)(=O)N2CCOCC2)c1,-13,1,3,-1,5,.,.,
c1ccc2c(c1)c1c(c3ccccc32)CN2CCCC2C1 (stereo unspecified),22,-4,13,54*,-17,29,0,DNMT1 interf DR=>99
